Sampled rows, rich in hits. Any-hit rate of the full collection: about 4.4%.
EBI2 block – EBI2 receptor antagonists, beta-arrestin recruitment, primary screen, cell-based, luminescence, 7a,25-OHC stimulation, uHTS. 7a,25-OHC stimulated. 360,000 tested, 0.81% active. inhibition, % at 5 µM; in the data active = inhibition above about 38%;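 also: enzyme fragment complementation signal reports receptor beta-arrestin coupling in cells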
Target sequence (P32249 whole entry, looked up, the tested form may be a part): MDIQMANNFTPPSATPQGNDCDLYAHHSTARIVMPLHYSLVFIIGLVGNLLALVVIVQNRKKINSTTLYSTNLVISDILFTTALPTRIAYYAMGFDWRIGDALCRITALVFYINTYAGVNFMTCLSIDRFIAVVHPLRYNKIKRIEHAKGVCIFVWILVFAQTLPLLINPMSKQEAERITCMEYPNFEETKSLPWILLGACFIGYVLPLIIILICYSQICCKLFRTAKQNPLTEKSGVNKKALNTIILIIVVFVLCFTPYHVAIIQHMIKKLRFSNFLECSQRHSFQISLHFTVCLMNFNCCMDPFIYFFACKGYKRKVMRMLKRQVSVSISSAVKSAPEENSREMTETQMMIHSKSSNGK
SENP1 inh – human SENP1 catalytic domain inhibitors, primary screen, biochemical, FRET, uHTS | inhibition, % at 10 µM | 360,000 tested, 0.21% active | Sentrin-specific protease 1 (Homo sapiens), Q9P0U3 | recombinant SENP1 catalytic domain, CyPet-SUMO1-YPet FRET cleavage | AID 624204, 2012;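 active = inhibition at least 30% at 10 µM, raw YFP signal under a set limit, fluorescence ratio 0.5 to 1.5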
Target sequence (Q9P0U3 419-644 limits assumed): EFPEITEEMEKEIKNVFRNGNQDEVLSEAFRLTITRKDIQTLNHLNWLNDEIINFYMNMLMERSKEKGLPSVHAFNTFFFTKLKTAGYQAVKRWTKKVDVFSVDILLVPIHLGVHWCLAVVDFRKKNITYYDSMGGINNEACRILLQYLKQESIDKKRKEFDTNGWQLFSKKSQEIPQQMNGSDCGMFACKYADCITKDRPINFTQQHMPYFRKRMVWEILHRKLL
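Material: hSENP1 catalytic domain, recombinant; medium: Tris pH 8 with BME, BSA, NP40 and catalase; compound: single concentration of 10 µM compound, 0.5% DMSO final; technique: FRET read of cyan and yellow fluorescence; timing: 50 min enzyme reaction, room temperature, light-protected; reagent: SFCypet-SUMO1-SFYpet substrate at 25 nM; control set: no-enzyme low, enzyme-DMSO high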
GRIN3A LBD mod – binders of NR3A ligand-binding domain, primary screen, biophysical, differential scanning fluorimetry, uHTS. 340,000 tested, 2.5% active. Tm shift relative to glycine control, % at 25 µM. AID 1259313, 2017. Glutamate receptor ionotropic, NMDA 3A (GRIN3A) ligand-binding domain. NR3A LBD differential scanning fluorimetry, Tm shift; 0% = protein alone, 100% = glycine-bound protein;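 active = melting temperature shift of at least 10% of the positive control shift, at one fixed dose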
MPTP inh – mitochondrial permeability transition pore inhibitors, primary screen, biochemical, isolated mouse mitochondria, absorbance; Ca2+ swelling absorbance, 30 min; inhibition, % at 10 µM; 360,000 tested, 1.4% active; AID 602449, 2012;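 active = inhibition of 50% or more, scaled per plate between neutral and stimulator controls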
Rh123 counter – fluorescence retest of MPTP screen hits in isolated mitochondria, single concentration; shares compounds with MPTP inh; membrane potential, Rhodamine 123 fluorescence; inhibition, % at 10 µM; 5,000 tested, 78% active; AID 624504, 2012; in the data active = inhibition above about 22%
MPTP abs DR – mitochondrial permeability transition pore inhibitors, dose response, biochemical, absorbance, uHTS hits. IC50, µM. 780 tested, 58% active. isolated mitochondria swelling. shares compounds with MPTP inh. AID 651561, 2012; in the data active = IC50 below about 20 µM
MPTP cs DR – fluorescent counter-screen in isolated mitochondria, dose response, counter-screen for MPTP inhibitor project, biochemical, fluorescence, uHTS hits; isolated mitochondria counterscreen, fluorescence read-out; 780 tested, 49% active; shares compounds with MPTP inh; AID 651564, 2012; IC50, µM; in the data active = IC50 below about 80 µM
Large screens that a line does not name were inactive (follow-up assays come after a bar, where shown).

O=C(Cc1ccc(Cl)cc1)N/N=C/c1ccccc1	none
Cc1ccc(C(=O)N/N=C\c2ccc(OC(=O)c3cccs3)cc2)cn1	none
CN1CCN(C2Cc3cc(F)ccc3Sc3ccc(Cl)cc32)CC1 (centres undefined)	none
ClCCN1C2=NCCCN2c2ccccc21	none
CCCOc1ccc(C(=O)NC(=S)NNC(=O)c2c(-c3ccccc3)noc2C)cc1	MPTP inh 69 | Rh123 counter inactive
S=C(Nc1ccccc1)Nc1ccc(Br)cc1	MPTP inh 95 | Rh123 counter 88
CCCCNC(=O)CSc1nc(N)c(C(=O)Nc2ccc(OC)cc2)s1	none
Cn1cccc1CN1CCC[C@]2(N[C@H](c3ccc(C(F)(F)F)cc3)[C@@H]3C(=O)N(Cc4ccccc4)C(=O)[C@@H]32)C1=O	none (no result: GRIN3A LBD mod)
COc1ccc([N+](=O)[O-])cc1NC(=S)NC(NC(=O)C(c1ccccc1)c1ccccc1)C(Cl)(Cl)Cl (centres undefined)	MPTP inh 95 | Rh123 counter 64
CN(C)CCC(=O)N1c2ccccc2Sc2ccc(C(F)(F)F)cc21	none
COc1ccccc1NS(=O)(=O)c1cccc(C(=O)NCC(c2cccs2)N(C)C)c1 (centres undefined)	none
CC(C)(C)OC(=O)N[C@H](C(=O)OC(C)(C)C)c1ccc(C(F)(F)F)cc1	none
OC[C@@H]1[C@@H](c2ccccc2)C(c2ccccc2)=NN1c1ccccc1	none
O=C(c1cc2nc(-c3ccc(F)cc3)cc(C(F)(F)F)n2n1)N1CCCCC1c1cccnc1 (centres undefined)	MPTP inh 90 | Rh123 counter 90
CC1=NN(C(N)=S)C(=O)C1N=Nc1ccc(Cl)cc1Cl (centres undefined)	GRIN3A LBD mod 11, MPTP inh 55 | Rh123 counter 83
N#C/C(=C\c1ccc(N2CCCC2)c([N+](=O)[O-])c1)c1nc2ccccc2[nH]1	none
O=[N+]([O-])c1cccc(/C=C/c2ccc3cccc(O)c3n2)c1	none
O=C(Nc1ccc(OCC(F)(F)C(F)F)c(C(F)(F)F)c1)c1ccccc1O	GRIN3A LBD mod 33.5, MPTP inh 105.8 | Rh123 counter 77.0
O=C(/C(N=Nc1cccc([N+](=O)[O-])c1)=C(/O)c1ccc(Br)cc1)C(F)(F)F	MPTP inh 78 (no result: GRIN3A LBD mod) | Rh123 counter 62
O=C(NC(NC(=S)Nc1c(Cl)cccc1Cl)C(Cl)(Cl)Cl)c1cccc([N+](=O)[O-])c1 (centres undefined)	MPTP inh 73 | Rh123 counter 54
COc1ccc(C)cc1Nc1n[n+](-c2ccccc2)c(-c2c(OC)ccc3ccccc23)s1	MPTP inh 99.5 | Rh123 counter 104.6
N#C/C(=C\Nc1ccccc1O)c1nc2ccccc2o1	GRIN3A LBD mod 26.7, MPTP inh 77.3 | Rh123 counter 77.5
COC(=O)c1sc2nc(-c3ccco3)ccc2c1N	none
COC(=O)c1ccc2c(c1)C(C)(C)C(/C=C/c1ccccc1O)=[N+]2C	MPTP inh 74.8 | Rh123 counter inactive
O=C1CCCN2N=C(SCC(=O)Nc3cccc(C(F)(F)F)c3)SC2=N1	MPTP inh 74 | Rh123 counter 74
CC(C)(C)NC(=S)Nc1ccc(Br)cc1	MPTP inh 51 | Rh123 counter 66
OC(CNCC1CCCO1)Cn1c2ccccc2c2ccccc21 (centres undefined)	MPTP inh 74 | Rh123 counter inactive | MPTP abs DR 10 | MPTP cs DR inactive
N#C/C(=C(/O)COc1ccc(Cl)cc1)c1nc2ccccc2s1	MPTP inh 107 | Rh123 counter 90
COc1cccc(NC(=O)C2CC(=O)N/C(=N/NC(=O)c3ccc(C)cc3)S2)c1 (centres undefined)	none
COc1ccc(NC(=S)NC(NC(=O)c2ccc(Cl)cc2Cl)C(Cl)(Cl)Cl)c([N+](=O)[O-])c1 (centres undefined)	GRIN3A LBD mod 11, MPTP inh 87 | Rh123 counter 54
CCc1ccc(Nc2n[n+](-c3ccccc3)c(-c3cccc(C)c3)s2)cc1	none
CC(C)(C)c1ccc(OCCCn2ccnc2)cc1	MPTP inh active | Rh123 counter inactive | MPTP abs DR 13 | MPTP cs DR 27
CC1O[C@@H](OCC2O[C@@H](Oc3cc(O)c4c(c3)OC(c3ccc(O)cc3)CC4=O)[C@H](O)[C@@H](O)[C@@H]2O)[C@H](O)[C@H](O)[C@H]1O (some centres undefined)	none
CN1CCN(c2cc(C(F)(F)F)nc3ccc(F)cc23)CC1	none
Cc1ccc(NC(=O)Nc2cnc3ccccc3c2)cc1	GRIN3A LBD mod 27, MPTP inh 87 | Rh123 counter 71
CCCOc1ccc(NC(=O)c2c(-c3ccccc3)noc2C)cc1	none
CC1=C(c2ccccc2)C(=S)NC(C)(C)C1	none
Cc1ccc(F)cc1NC(=O)N1CCN(c2ccnc3cc(Cl)ccc23)CC1	none
CCOC(=O)Cc1csc(NC(=O)Nc2ccc(OC(F)(F)F)cc2)n1	MPTP inh 84 | Rh123 counter 68
CC1CCCN(c2nc3ccccc3nc2C(C#N)S(=O)(=O)c2cccs2)C1 (centres undefined)	MPTP inh 93 | Rh123 counter 67
CC(C)(C)NCC(O)COc1ccccc1C1CCCC1 (centres undefined)	MPTP inh 95 | Rh123 counter inactive | MPTP abs DR 6.8 | MPTP cs DR 56
CCCC(=O)Nc1ccc(N2CCN(C(=O)c3cc4ccccc4o3)CC2)cc1	none
COC(=O)c1cccc(NC(=S)NCc2ccc(Cl)cc2)c1	MPTP inh 94 | Rh123 counter 107
C/C(=N/NC(=O)CNC(=O)c1ccncc1)c1ccc(Cl)cc1	none
CN(C)Cc1c(C(=O)N/N=C/c2cccc(OCc3c(F)cccc3Cl)c2)nnn1-c1nonc1N	GRIN3A LBD mod 24, MPTP inh 61 | Rh123 counter inactive | MPTP abs DR 6.3 | MPTP cs DR <2.5
